Sampled rows, rich in hits. Any-hit rate of the full collection: about 4.7%.
HTR2A ag = activates the mouse 5-HT2A serotonin receptor. CHO-K1 mHTR2A beta-arrestin complementation, luminescence; percent of 30 µM serotonin response. 360,000 tested, 0.66% active. activation, % at 7.6 µM. P35363;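 active = activation above a run cutoff, the mean activation of all tested compounds plus 3 SD, cut at about 14% in these data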;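 note: 0% = plate median of compound wells and 100% = 30 µM serotonin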
MC4R ag barr = activates human MC4R beta-arrestin recruitment; activation, % at 8.9 µM; 360,000 tested, 0.98% active; AID 540308; P32245; U2OS MC4R beta-arrestin complementation, luminescence; percent of melanotan II response, DMSO zero;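 active = activation above a per-plate cutoff, the mean activation of sample wells on that plate plus 3 SD, cut at about 8% in these data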
AHR activator = activates the human aryl hydrocarbon receptor | activation, % at 5 µM | P35869 | 320,000 tested, 2.5% active | AHR-responsive luciferase reporter cells, luminescence; in the data active = activation above about 47%;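 note: 0% = vehicle wells and 100% = reference agonist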
Target sequence (P35869 whole entry, looked up): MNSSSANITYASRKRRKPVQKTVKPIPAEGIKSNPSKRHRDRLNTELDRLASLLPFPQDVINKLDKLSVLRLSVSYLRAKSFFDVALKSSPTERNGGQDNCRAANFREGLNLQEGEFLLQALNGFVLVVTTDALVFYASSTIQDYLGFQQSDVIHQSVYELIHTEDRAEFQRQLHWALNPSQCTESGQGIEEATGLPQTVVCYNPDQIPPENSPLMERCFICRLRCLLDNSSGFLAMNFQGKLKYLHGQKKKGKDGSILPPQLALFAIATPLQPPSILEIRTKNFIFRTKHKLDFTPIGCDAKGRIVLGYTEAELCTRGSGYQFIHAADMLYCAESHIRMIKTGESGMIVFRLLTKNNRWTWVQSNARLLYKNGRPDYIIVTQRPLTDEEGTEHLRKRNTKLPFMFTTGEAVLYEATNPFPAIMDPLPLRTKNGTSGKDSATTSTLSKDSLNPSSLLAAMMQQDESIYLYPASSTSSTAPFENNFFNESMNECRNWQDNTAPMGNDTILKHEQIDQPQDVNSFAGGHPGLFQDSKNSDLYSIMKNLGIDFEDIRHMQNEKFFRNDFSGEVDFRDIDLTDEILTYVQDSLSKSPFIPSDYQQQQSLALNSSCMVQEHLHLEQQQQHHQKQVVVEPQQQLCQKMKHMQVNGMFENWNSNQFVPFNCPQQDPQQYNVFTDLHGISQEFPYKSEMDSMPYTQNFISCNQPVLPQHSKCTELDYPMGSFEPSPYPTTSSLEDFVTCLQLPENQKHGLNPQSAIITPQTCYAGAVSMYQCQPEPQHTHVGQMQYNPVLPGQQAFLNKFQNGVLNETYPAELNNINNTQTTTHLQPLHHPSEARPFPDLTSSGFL
GAA850 FXN act = increases GAA850 frataxin promoter reporter activity; HEK293 lucGAA850 FXN promoter luciferase reporter, 24 h; percent of 10 µM SAHA response; activation, % at 6 µM; 360,000 tested, 0.56% active; AID 540364;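 active = activation above the average of all compounds screened plus 3 SD, cutoff fixed separately per campaign, cut at about 7.5% in these data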;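 note: 0% = DMSO wells and 100% = 10 µM SAHA wells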
MC4R antag cAMP = blocks human MC4R cAMP signaling. P32245. MC4R-expressing cells, MTII-stimulated cAMP, LANCE TR-FRET. inhibition, % at 6.5 µM. 360,000 tested, 0.48% active;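 active = inhibition above its plate's cutoff, the mean of tested wells on that plate plus 3 SD, cut at about 29% in these data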;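 note: 0% = Melanotan II alone and 100% = Melanotan II plus saturating MCL0020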
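Assay system: human MC4R-expressing U2OS cells; reagent: Melanotan II stimulation of cells; dosing: 6.5 µM single dose; timing: compound 30 min, challenge 1 h, detection 1 h; signal: TR-FRET cAMP assay; replicates: one well per compound, no replicates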
OPRM1 ag = OPRM1 agonism in mouse HTR2A counterscreen | AID 624380 | 2,300 tested, 5.3% active | U2OS OPRM1 beta-arrestin PathHunter, luminescence; DMSO 0%, DAMGO 9.3 µM 100% | shares compounds with HTR2A ag | activation, % at 9.3 µM;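 active = mean activation above the mean of DMSO-only wells plus 3 SD, cut at about 0.5% in these data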
HTR2A ag conf = mouse HTR2A agonism confirmed | CHO-K1 PathHunter beta-arrestin recruitment, luminescence; DMSO 0%, 30 µM serotonin 100% | shares compounds with HTR2A ag | 2,300 tested, 19% active | activation, % at 7.6 µM | AID 624381;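 active = mean activation across triplicates above the hit threshold derived in the original primary screen, cut at about 15% in these data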
* hit, by the source's call.

For CCCCn1c(N)c(N(CC)C(=O)c2ccc(C#N)cc2)c(=O)[nH]c1=O the results were HTR2A ag -0.3, MC4R ag barr 0.5, AHR activator -1.3, GAA850 FXN act -0.5 and MC4R antag cAMP 16.7.
Screening COc1cccc(-c2cnc3c(NC(C)=O)cc(-c4cccc(C(=O)N(C)C)c4)cn23)c1 returned HTR2A ag 1.6, MC4R ag barr 2.7, GAA850 FXN act 2.8 and MC4R antag cAMP 11.0.
CCCS(=O)(=O)NC(=O)C1(C)CCN(C(=O)c2cc(F)cc(F)c2)C1 (stereo not drawn) was read as HTR2A ag 14.7*, MC4R ag barr 0.3, GAA850 FXN act -0.4, MC4R antag cAMP 4.7, OPRM1 ag -0.7 and HTR2A ag conf -6.5.
`CN(C)P(=O)(Nc1cccc2ccccc12)Nc1cccc2ccccc12` gave HTR2A ag 2.0, MC4R ag barr 1.7, AHR activator 9.0, GAA850 FXN act -5.2 and MC4R antag cAMP -0.7.
Screening N#Cc1ccc(-c2ccccc2)nc1SCC(=O)c1cccc(Cl)c1 returned HTR2A ag -6.2, MC4R ag barr 0.9, AHR activator 40.0, GAA850 FXN act 0.4 and MC4R antag cAMP -4.1.
Cc1ccc(NC(=O)CN2C(=O)c3ccccc3S2(=O)=O)c(C)c1 was read as HTR2A ag 17.5*, MC4R ag barr -0.8, AHR activator 1.0, GAA850 FXN act -1.3, MC4R antag cAMP 18.9, OPRM1 ag -0.3 and HTR2A ag conf -2.1.
O=C(CSc1ccccc1)NCc1ccco1 was read as HTR2A ag 15.3*, MC4R ag barr -2.0, AHR activator -2.5, GAA850 FXN act 1.6, MC4R antag cAMP 3.4, OPRM1 ag -0.5 and HTR2A ag conf 3.3.
`COc1ccc(C=C(NC(=O)c2ccccc2)C(=O)O)cc1OC` gave HTR2A ag -1.5, MC4R ag barr -0.1, GAA850 FXN act 2.0 and MC4R antag cAMP 1.0.
Screening COc1cccc(-c2cc3c(=O)n(-c4ccccc4)c(=S)[nH]c3s2)c1 returned HTR2A ag 5.3, MC4R ag barr -2.6, AHR activator 0.5, GAA850 FXN act 2.5 and MC4R antag cAMP 24.0.
O=C(O)c1cc(-c2ccccc2)nn1CC1CC(c2cccc([N+](=O)[O-])c2)=NO1 (stereo not drawn) was read as AHR activator -2.2.
COC(=O)c1ccc2c(=O)n(CCN3CCOCC3)c(SCC(=O)NCc3ccccc3)nc2c1 was read as HTR2A ag 15.8*, MC4R ag barr -0.7, AHR activator -0.2, GAA850 FXN act 0.0, MC4R antag cAMP -5.8, OPRM1 ag -0.6 and HTR2A ag conf -4.9.
Screening CCOc1ccc(NC(=S)NCc2ccc3c(c2)OCO3)cc1 returned HTR2A ag 15.2*, MC4R ag barr 1.9, AHR activator -0.4, GAA850 FXN act 1.1, MC4R antag cAMP -3.3, OPRM1 ag -0.6 and HTR2A ag conf 1.1.
`Cc1ccccc1-n1c(SCC(N)=O)nc2sc(-c3ccccc3)cc2c1=O` gave HTR2A ag 0.9, MC4R ag barr -1.0, AHR activator -1.4, GAA850 FXN act -2.8 and MC4R antag cAMP 8.2.
Screening C=CCNc1nc(-c2cccc(OC)c2O)nc2ccccc12 returned HTR2A ag 42.0*, MC4R ag barr 9.4*, AHR activator 24.7, GAA850 FXN act 5.5, MC4R antag cAMP -10.0, OPRM1 ag -0.2 and HTR2A ag conf 24.4*.
Screening Cc1nn2c(-c3ccccn3)ccnc2c1Cl returned HTR2A ag 5.1, MC4R ag barr -2.6, AHR activator 5.2, GAA850 FXN act -0.1 and MC4R antag cAMP -4.2.
Screening CC(=O)N1N=C(c2c(-c3ccccc3)c3cc(Br)ccc3[nH]c2=O)CC1c1ccco1 (stereo not drawn) returned HTR2A ag 24.5*, MC4R ag barr 7.2, AHR activator 4.8, GAA850 FXN act -3.0, MC4R antag cAMP 15.3, OPRM1 ag 0.5 and HTR2A ag conf 29.5*.
For O=C(Nc1ccc(Br)cc1C(=O)O)c1ccc2c(c1)C(=O)N(Cc1ccccc1)C2=O the results were HTR2A ag 15.4*, MC4R ag barr -3.0, AHR activator 3.4, GAA850 FXN act 1.9, MC4R antag cAMP 3.4, OPRM1 ag -0.3 and HTR2A ag conf -1.4.
Screening COc1ccc(-n2ncc3c(=O)n(CC(=O)N(C(C)C)C(C)C)cnc32)cc1 returned HTR2A ag 36.8*, MC4R ag barr 0.1, AHR activator 1.0, GAA850 FXN act 0.3, MC4R antag cAMP -4.2, OPRM1 ag -0.8 and HTR2A ag conf -3.7.
CC(C)(C)c1ccc(S(=O)(=O)NC(=O)C2(C)CCN2C(=O)C2(c3ccccc3)CC2)cc1 (stereo not drawn) was read as HTR2A ag 17.5*, MC4R ag barr -0.4, GAA850 FXN act 0.3, MC4R antag cAMP 9.8, OPRM1 ag -0.6 and HTR2A ag conf -1.9.
Screening Cc1ccsc1C(=O)N1CCCC(C)(C(=O)O)C1 (stereo not drawn) returned HTR2A ag 14.5*, MC4R ag barr -0.3, GAA850 FXN act 1.0, MC4R antag cAMP 5.7, OPRM1 ag -0.5 and HTR2A ag conf -1.8.
For COc1ccc(NC(=O)C2CC3C=CC2C3)c([N+](=O)[O-])c1 (stereo not drawn) the results were HTR2A ag 14.8*, MC4R ag barr 0.6, GAA850 FXN act 3.1, MC4R antag cAMP -3.7, OPRM1 ag -0.3 and HTR2A ag conf 0.7.
For COc1cccc(-c2cccc3c2NC(=O)C3(C)Cc2cccc(F)c2)c1 (stereo not drawn) the results were HTR2A ag -5.6, MC4R ag barr 3.0, GAA850 FXN act -1.3 and MC4R antag cAMP 7.9.
For CCN(CC(=O)Nc1ccc2c(c1)OCCO2)C(=O)CC(NC(C)=O)c1ccccc1 (stereo not drawn) the results were HTR2A ag 17.6*, MC4R ag barr 2.3, AHR activator 1.1, GAA850 FXN act 2.5, MC4R antag cAMP 3.8, OPRM1 ag -0.7 and HTR2A ag conf -3.0.
`CC(C)(C)c1ccc2c(c1)N(CC(=O)N1CCCC1)C(=O)CO2` gave HTR2A ag 7.3, MC4R ag barr 2.8, AHR activator 1.2, GAA850 FXN act -0.1 and MC4R antag cAMP 4.8.
O=[N+]([O-])c1c(Nc2ccccc2)ccc2nonc12 was read as HTR2A ag 23.1*, MC4R ag barr -0.6, AHR activator -1.3, GAA850 FXN act 4.5, MC4R antag cAMP -5.6, OPRM1 ag -0.3 and HTR2A ag conf -4.0.

Screens from PubChem.
